Laboratory results published in ChEMBL document CHEMBL1649062, “Integration of lead optimization with crystallography for a membrane-bound ion channel target: discovery of a new class of AMPA receptor positive allosteric modulators” (J Med Chem, 2011).
The source made the active and inactive calls.

Columns and labels:
Cytochrome P450 2D6 = Cytochrome P450 2D6 (Homo sapiens, UniProt P10635); assay: Inhibition of human CYP2D6 by fluorescence assay; format: ADME
How it was run: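 Recombinant human CYP bactosomes (0.1 mg/mL) in 50 mM potassium phosphate pH 7.4, preincubated 10 min at 37 °C with test compound (0.1-10 μM, 7 concentrations) and fluorogenic substrate. Substrates: ethoxyresorufin 0.5 μM (1A2), FCA 50 μM (2C9), BMC 10 μM (2C19), MMC 10 μM (2D6), DEF 1 μM or 7-BQ 25 μM (3A4). Reaction started with NADPH regenerating system; metabolite formation read over 10 min. IC50 from percent of control rate; miconazole control; triplicate.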

[1] = Cmax in rat at 3 mg/kg, po; format: ADME, organism-based; set-up: dose 3 mg/kg, route oral; details: in vivo
[2] = Clearance in rat at 3 mg/kg, po; format: ADME, organism-based; set-up: dose 3 mg/kg, route oral; details: in vivo
How it was run: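 Rats dosed orally at 3 mg/kg; blood sampled via the hepatic portal vein and heart. Estimated clearance derived from in vivo hepatic extraction, taking rat liver blood flow as 85 (mL/min)/kg.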

[3] = Apparent permeability of the compound; format: ADME; details: not told
How it was run: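 Artificial membrane permeability: donor holds 10 mM sample in pH 7.05 phosphate buffer with 0.5% hydroxypropylcyclodextrin. Membrane is 1.8% phosphatidylcholine and 1% cholesterol in decane. Donor and acceptor concentrations measured by LCMS after 3 h at room temperature; permeability expressed in nm/s.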

[4] = Clearance in Swiss Beagle dog at 0.25 mg/kg, iv and 0.5 mg/kg, po; format: ADME, organism-based, Canis lupus familiaris; details: in vivo
How it was run: (§1)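 Male animals, n = 3 per species, given single iv and oral doses. Values are mean and range. Blood clearance is also expressed as % of liver blood flow, taken as (mL/min)/kg: rat 85, dog 31, minipig 30, cynomolgus monkey 44.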

[5] = Half life in Sprague-Dawley rat at 2.5 mg/kg, iv; format: ADME, organism-based; set-up: dose 2.5 mg/kg, route intravenous; details: in vivo; how it was run: as §1
[6] = Oral bioavailability in Gottingen minipig at 1 mg/kg; format: ADME, organism-based, Sus scrofa; details: pig, in vivo
How it was run: (§2)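 Male animals, n = 3 per species, given single iv and oral doses: Sprague-Dawley rat 2.5 iv / 3 po mg/kg; beagle dog 0.25 / 0.5; Göttingen minipig 0.5 / 1; cynomolgus monkey 0.25 / 1. Blood sampled; Vss from iv; bioavailability and Vss as mean [range]; Tmax as median [range].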

[7] = Cmax in cynomolgus monkey at 1 mg/kg, po; format: ADME, organism-based, Macaca fascicularis; set-up: dose 1 mg/kg, route oral; details: in vivo
[8] = Tmax in Sprague-Dawley rat at 3 mg/kg, po; format: ADME, organism-based; set-up: dose 3 mg/kg, route oral; details: in vivo; how it was run: as §2
[9] = Tmax in Swiss Beagle dog at 0.5 mg/kg, po; format: ADME, organism-based, Canis lupus familiaris; set-up: dose 0.5 mg/kg, route oral; details: in vivo; how it was run: as §2
[10] = Half life in Sprague-Dawley rat at 3 mg/kg, po; format: ADME, organism-based; set-up: dose 3 mg/kg, route oral; details: in vivo
Hepatocyte [11] = assay: Intrinsic clearance in cryopreserved rat hepatocytes assessed per gram of tissue; format: ADME, cell-based, Liver
How it was run: (§3)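 Cryopreserved hepatocytes at 70 000 cells/mL; intrinsic clearance expressed per gram of liver; single determination (human also n = 3).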

[12] = Intrinsic clearance in cryopreserved minipig hepatocytes assessed per gram of tissue; format: ADME, cell-based, Sus scrofa, Liver, Hepatocyte; details: pig; how it was run: as §3
Hepatocyte [13] = assay: Intrinsic clearance in cryopreserved human hepatocytes assessed per gram of tissue; format: ADME, cell-based, Liver; how it was run: as §3
[14] = biological target: Voltage-gated inwardly rectifying potassium channel KCNH2 (Homo sapiens, UniProt Q12809); assay: Inhibition of human ERG at 10 uM
Chain of Voltage-gated inwardly rectifying potassium channel KCNH2 (Q12809 whole entry): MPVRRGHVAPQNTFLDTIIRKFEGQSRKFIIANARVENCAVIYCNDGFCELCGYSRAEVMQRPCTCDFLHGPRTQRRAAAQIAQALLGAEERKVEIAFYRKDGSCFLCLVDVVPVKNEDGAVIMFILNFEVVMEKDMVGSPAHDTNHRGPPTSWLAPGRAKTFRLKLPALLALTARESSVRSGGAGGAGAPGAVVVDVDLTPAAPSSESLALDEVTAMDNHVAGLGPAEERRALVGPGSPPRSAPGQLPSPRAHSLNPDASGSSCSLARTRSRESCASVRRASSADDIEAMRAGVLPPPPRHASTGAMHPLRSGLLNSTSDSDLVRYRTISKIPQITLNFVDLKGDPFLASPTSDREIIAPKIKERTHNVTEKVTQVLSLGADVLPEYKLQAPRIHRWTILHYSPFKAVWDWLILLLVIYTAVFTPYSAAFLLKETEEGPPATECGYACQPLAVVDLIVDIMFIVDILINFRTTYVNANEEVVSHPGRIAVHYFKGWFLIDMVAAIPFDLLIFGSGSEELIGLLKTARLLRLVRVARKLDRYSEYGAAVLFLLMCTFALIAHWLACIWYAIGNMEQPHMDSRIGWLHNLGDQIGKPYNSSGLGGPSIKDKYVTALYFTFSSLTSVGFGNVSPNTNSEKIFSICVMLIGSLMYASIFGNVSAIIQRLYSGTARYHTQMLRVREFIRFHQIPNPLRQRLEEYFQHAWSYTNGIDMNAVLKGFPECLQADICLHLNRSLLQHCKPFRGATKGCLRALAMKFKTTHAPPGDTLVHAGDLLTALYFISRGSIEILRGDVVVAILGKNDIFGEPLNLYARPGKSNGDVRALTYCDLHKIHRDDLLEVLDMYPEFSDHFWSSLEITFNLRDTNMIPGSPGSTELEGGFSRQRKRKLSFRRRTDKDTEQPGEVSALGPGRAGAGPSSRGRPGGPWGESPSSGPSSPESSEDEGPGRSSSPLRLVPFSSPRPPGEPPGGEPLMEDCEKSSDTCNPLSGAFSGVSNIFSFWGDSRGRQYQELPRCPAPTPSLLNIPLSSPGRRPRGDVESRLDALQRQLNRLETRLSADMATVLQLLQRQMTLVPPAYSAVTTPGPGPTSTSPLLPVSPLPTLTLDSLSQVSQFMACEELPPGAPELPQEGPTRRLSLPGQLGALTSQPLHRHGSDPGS
How it was run: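 hERG tail current recorded from stably transfected cells, compound at a nominal 10 μM (stated as 3.6 μg/mL).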

Glutamate receptor 2 = Glutamate receptor 2 (Homo sapiens, UniProt P42262); assay: Allosteric modulation of human recombinant GluA2 receptor flip isoform expressed in HEK293 cells assessed as potentiation of glutamate-induced calcium influx by Fluo-4/FLIPR method relative to cyclothiazide; format: cell-based
Chain of Glutamate receptor 2 (P42262 whole entry, canonical isoform): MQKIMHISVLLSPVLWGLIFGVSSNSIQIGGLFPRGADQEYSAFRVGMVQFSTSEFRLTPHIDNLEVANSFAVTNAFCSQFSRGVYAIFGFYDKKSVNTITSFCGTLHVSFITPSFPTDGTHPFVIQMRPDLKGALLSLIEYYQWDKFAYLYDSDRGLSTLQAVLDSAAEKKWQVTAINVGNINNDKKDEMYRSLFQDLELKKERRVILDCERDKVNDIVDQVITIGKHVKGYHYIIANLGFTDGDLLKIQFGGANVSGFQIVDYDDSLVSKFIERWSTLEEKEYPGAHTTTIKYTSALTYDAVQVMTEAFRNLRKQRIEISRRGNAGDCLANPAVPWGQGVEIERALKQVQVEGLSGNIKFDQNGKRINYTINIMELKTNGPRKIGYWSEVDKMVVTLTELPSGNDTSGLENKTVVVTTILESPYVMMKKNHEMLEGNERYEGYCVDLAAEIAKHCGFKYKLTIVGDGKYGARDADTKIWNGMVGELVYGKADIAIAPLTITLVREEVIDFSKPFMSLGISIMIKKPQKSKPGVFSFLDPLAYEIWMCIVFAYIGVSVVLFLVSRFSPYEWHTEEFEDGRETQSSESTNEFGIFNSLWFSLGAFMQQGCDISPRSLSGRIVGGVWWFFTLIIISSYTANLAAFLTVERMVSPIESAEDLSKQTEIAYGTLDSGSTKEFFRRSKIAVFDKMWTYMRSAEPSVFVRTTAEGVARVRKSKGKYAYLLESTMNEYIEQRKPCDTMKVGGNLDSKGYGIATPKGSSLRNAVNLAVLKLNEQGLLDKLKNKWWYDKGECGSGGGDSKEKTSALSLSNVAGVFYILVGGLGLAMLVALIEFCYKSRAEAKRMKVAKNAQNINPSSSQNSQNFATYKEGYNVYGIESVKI
How it was run: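 Stable GluA2 flip (unedited) cells seeded to confluence 2-3 days before assay; washed in HEPES buffer (145 NaCl, 5 KCl, 2 CaCl2, 1 MgCl2, 5.5 glucose, pH 7.3), loaded with 2 μM Fluo4-AM 60 min at room temperature. FLIPR dual addition: compound 5 min before 100 μM glutamate; fluorescence rise expressed against maximal cyclothiazide response, fitted pEC50 and Asym max; n ≥ 3.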

Rattus norvegicus [15] = assay: Neurotoxicity in Lister Hooded rat assessed proconvulsant effect at 30 mg/kg, ip by MEST test; format: toxicity, organism-based; set-up: dose 30 mg/kg, route intraperitoneal; details: in vivo
How it was run: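 Male Lister Hooded rats pretreated with compound, saline vehicle or picrotoxin 30 min before corneal electroshock (CC50 about 60–70 mA, 0.1 ms); tonic and tonic-clonic seizure threshold scored; brain concentrations taken from satellite rats sampled right after testing.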

Brain [16] = assay: Drug level in Lister Hooded rat assessed per gram of tissue at 30 mg/kg, ip; format: ADME, organism-based; set-up: dose 30 mg/kg, route intraperitoneal; details: in vivo
How it was run: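 Male Lister Hooded rats pretreated 30 min before the maximal electroshock threshold test with compound or saline vehicle; picrotoxin served as positive control. Corneal current applied, CC50 about 60-70 mA, 0.1 ms. Brain levels measured in satellite rats sampled immediately after testing.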

Brain [17] = assay: Drug level in Lister Hooded rat assessed per gram of tissue at 0.3 mg/kg, ip; format: ADME, organism-based; set-up: dose 0.3 mg/kg, route intraperitoneal; details: in vivo
How it was run: (§4)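 Male Lister Hooded rats (n = 9-12/group) tested for reversal of a 24 h delay-induced deficit in novel object recognition. Significant doses flagged. Brain concentrations measured in the study animals at the end of the test.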

Brain [18] = assay: Drug level in Lister Hooded rat assessed per gram of tissue at 3 mg/kg, ip; format: ADME, organism-based; set-up: dose 3 mg/kg, route intraperitoneal; details: in vivo; how it was run: as §4
Canis familiaris = assay: Hepatic blood flow in Swiss Beagle dog at 0.25 mg/kg, iv and 0.5 mg/kg, po; format: ADME, organism-based, Canis lupus familiaris, Liver; details: in vivo; how it was run: as §1
Cynomolgus monkey = assay: Hepatic blood flow in cynomolgus monkey at 0.25 mg/kg, iv and 1 mg/kg, po; format: ADME, organism-based, Macaca fascicularis, Liver; details: in vivo; how it was run: as §1
Rattus norvegicus [19] = assay: Cognitive enhancing effect in Wistar rat assessed as reversal of scopolamine-induced amnesic deficit at 10 to 30 mg/kg, ip by passive avoidance test
Rattus norvegicus [20] = assay: Cognitive enhancing effect in Lister Hooded rat assessed as reversal of 24 hrs delay-induced cognitive deficit at 0.1 mg/kg, ip by novel object recognition test

Chain of Cytochrome P450 2D6 (P10635 whole entry): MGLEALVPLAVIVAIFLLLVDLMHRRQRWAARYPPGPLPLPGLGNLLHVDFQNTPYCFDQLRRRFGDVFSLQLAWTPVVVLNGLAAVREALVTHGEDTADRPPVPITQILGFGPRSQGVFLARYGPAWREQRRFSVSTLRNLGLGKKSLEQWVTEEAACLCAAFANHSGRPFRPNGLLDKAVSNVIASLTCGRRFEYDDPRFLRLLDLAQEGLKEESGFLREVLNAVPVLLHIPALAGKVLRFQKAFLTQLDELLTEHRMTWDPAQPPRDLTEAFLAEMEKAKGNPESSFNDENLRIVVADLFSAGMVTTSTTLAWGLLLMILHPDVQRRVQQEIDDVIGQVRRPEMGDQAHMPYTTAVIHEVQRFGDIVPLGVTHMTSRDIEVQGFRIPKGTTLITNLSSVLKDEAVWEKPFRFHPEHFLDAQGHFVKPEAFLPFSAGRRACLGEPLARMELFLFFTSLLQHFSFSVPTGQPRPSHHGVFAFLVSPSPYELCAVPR

Molecule `O=C(c1ccc(-n2nc(C(F)(F)F)c3c2CCCC3)cc1)N1CCCC1` has an IC50 (Cytochrome P450 2D6) of 6 µM, a Cmax [1] of 228 ng/mL and a CL/F [2] of 12 mL/min/kg. The Papp [3] was 41.5 ×10⁻⁶ cm/s, the clearance [4] was 32 mL/min/kg and the half-life [5] was 1.4 h. For the same molecule, the bioavailability [6] was 13%, the Cmax [7] was 5 ng/mL and the Tmax [8] was 0.5 h. The Tmax [9] was 0.6 h, the half-life [10] was 2.3 h and the CL (Hepatocyte [11]) was 2.3 mL/min/g. For the same molecule, the CL [12] was 7 mL/min/g, the CL (Hepatocyte [13]) was 1.2 mL/min/g and the “inhibition (INH)” value [14] was “Not Active”. For the same molecule, the Activity (Glutamate receptor 2) was 123%, the Activity (Rattus norvegicus [15]) was “Non-toxic” and the Drug uptake (Brain [16]) was 4686 ng/g. The Drug uptake (Brain [17]) was 19 ng/g, the Drug uptake (Brain [18]) was 542 ng/g and the QH (Canis familiaris) was 100%. For the same molecule, the QH (Cynomolgus monkey) was 86%, the Activity (Rattus norvegicus [19]) was “Active” and the Activity (Rattus norvegicus [20]) was “Active”.
